Assay results taken from ChEMBL document CHEMBL1155265, “Design, synthesis and in vitro antibacterial/antifungal evaluation of novel 1-ethyl-6-fluoro-1,4-dihydro-4-oxo-7(1-piperazinyl)quinoline-3-carboxylic acid derivatives” (2009).

Assays:
Type in all cases: functional
Xanthomonas oryzae = test: Antibacterial activity against Xanthomonas oryzae at 50 mg/L after 24 hrs by agar well diffusion method; conditions: read-out: DIZ
Xanthomonas axonopodis = test: Antibacterial activity against Xanthomonas axonopodis at 50 mg/L after 24 hrs by agar well diffusion method; conditions: read-out: DIZ
Outline: (§1)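 Bacteria plated as 0.8 mL of 24-h-old inoculum mixed into 60 mL sterile molten agar cooled to 45 °C, poured into three dishes. Wells bored with centres at least 24 mm apart. Test sample at 50 mg/L in DMSO added to wells. DMSO served as negative control and agricultural streptomycin sulfate as positive control. Read-out was inhibition zone diameter (mm).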

Erwinia = test: Antibacterial activity against Erwinia aroideae at 50 mg/L after 24 hrs by agar well diffusion method; conditions: read-out: DIZ; outline: as §1
Bacillus subtilis = test: Antibacterial activity against Bacillus subtilis at 50 mg/L after 24 hrs by agar well diffusion method; conditions: read-out: DIZ; outline: as §1
Ralstonia solanacearum = test: Antibacterial activity against Ralstonia solanacearum at 50 mg/L after 24 hrs by agar well diffusion method; conditions: read-out: DIZ
Rhizoctonia solani = test: Antifungal activity against Rhizoctonia solani at 200 mg/L by plate growth rate method; conditions: read-out: GI
Outline: (§2)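 Compound dissolved in DMSO and mixed into molten PDA at 45 °C at 200 mg/L, then plates allowed to set. A 5 mm mycelial agar disc was placed at the centre. Plates were incubated at 28 °C in the dark until the untreated control covered the plate. Colony diameters were measured and growth inhibition calculated by Abbott's formula. Each compound was tested three times.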

Fusarium graminearum = test: Antifungal activity against Gibberella zeae at 200 mg/L by plate growth rate method; conditions: read-out: GI
Outline: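 Plate growth rate method: compound dissolved in DMSO, mixed into sterile PDA at 45 °C to 200 mg/L, plates poured. A 5 mm mycelium agar disc placed centrally; incubated at 28 °C in the dark until the untreated control covered the plate. Colony diameters measured; growth inhibition computed by Abbott's formula. Each compound tested three times.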

Cytospora mali = test: Antifungal activity against Valsa mali at 200 mg/L by plate growth rate method; conditions: read-out: GI; outline: as §2

| SMILES | zone of inhibition at 50 µg/mL (Xanthomonas oryzae) | zone of inhibition at 50 µg/mL (Xanthomonas axonopodis) | zone of inhibition at 50 µg/mL (Erwinia) | zone of inhibition at 50 µg/mL (Bacillus subtilis) | zone of inhibition at 50 µg/mL (Ralstonia solanacearum) | inhibition of growth at 200 µg/mL (Rhizoctonia solani) | inhibition of growth at 200 µg/mL (Fusarium graminearum) | inhibition of growth at 200 µg/mL (Cytospora mali) |
| --- | --- | --- | --- | --- | --- | --- | --- | --- |
| CCn1cc(C(=O)O)c(=O)c2cc(F)c(N3CCN(C(=O)COc4ccccc4Cl)CC3)cc21 | 17.2 mm | 10.4 mm | 11.8 mm | 14.2 mm | 4.67 mm | 3% | 10% | 12% |
| CCn1cc(C(=O)O)c(=O)c2cc(F)c(N3CCN(C(=O)COc4ccc(OC)cc4)CC3)cc21 | 14.5 mm | 12.5 mm | 15.2 mm | 17.6 mm | 6.31 mm | 60% | 17% | 10% |
| CCn1cc(C(=O)O)c(=O)c2cc(F)c(N3CCN(C(=O)COc4ccc(C(C)(C)C)cc4)CC3)cc21 | 5.81 mm | 6.41 mm | 8.52 mm | 10.8 mm | 10.9 mm | 53% | 28% | 14% |
| CCn1cc(C(=O)O)c(=O)c2cc(F)c(N3CCN(C(=O)COc4ccc(F)cc4)CC3)cc21 | 11 mm | 11.1 mm | 13.3 mm | 13.9 mm | 3.31 mm | 52% | 15% | 12% |
| CCn1cc(C(=O)O)c(=O)c2cc(F)c(N3CCN(C(=O)COc4ccccc4OC)CC3)cc21 | 11.9 mm | 11 mm | 12.9 mm | 17.7 mm | 4.97 mm | 0% | 14% | 7% |
| CCn1cc(C(=O)O)c(=O)c2cc(F)c(N3CCN(C(=O)c4cc5ccccc5o4)CC3)cc21 | 8.35 mm | 8.66 mm | 11 mm | 11.2 mm | 8.56 mm | 17% | 7% | 9% |
| CCn1cc(C(=O)O)c(=O)c2cc(F)c(N3CCN(C(=O)c4oc5ccccc5c4C)CC3)cc21 | 5.44 mm | 5.24 mm | 5.94 mm | 6.99 mm | 3.56 mm | 65% | 45% | 33% |
| CCn1cc(C(=O)O)c(=O)c2cc(F)c(N3CCN(C(=O)COc4ccc(Br)cc4)CC3)cc21 | 8.02 mm | 10.7 mm | 8.94 mm | 12.7 mm | 7.47 mm | 49% | 6% | 9% |
| CCn1cc(C(=O)O)c(=O)c2cc(F)c(N3CCN(C(=O)/C=C/c4ccccc4)CC3)cc21 | 11.7 mm | 12.1 mm | 10.8 mm | 15.2 mm | 4.64 mm | 29% | 5% | 9% |
| CCn1cc(C(=O)O)c(=O)c2cc(F)c(N3CCN(C(=O)c4cc(C)oc4C)CC3)cc21 | 18.1 mm | 11.7 mm | 11.7 mm | 15.7 mm | 8.39 mm | 16% | 25% | 29% |
| CCn1cc(C(=O)O)c(=O)c2cc(F)c(N3CCN(C(=O)c4c(C)oc(C)c4C)CC3)cc21 | 12.7 mm | 11.1 mm | 12.4 mm | 13.9 mm | 5.31 mm | 65% | 24% | 40% |
| CCn1cc(C(=O)O)c(=O)c2cc(F)c(N3CCN(C(=O)/C=C/c4ccc(C)o4)CC3)cc21 | 18.1 mm | 10.2 mm | 11.2 mm | 17 mm | 6.97 mm | 83% | 25% | 25% |
| CCn1cc(C(=O)O)c(=O)c2cc(F)c(N3CCN(C(=O)COc4ccc(Cl)cc4Cl)CC3)cc21 | 10 mm | 8.16 mm | 8.52 mm | 9.91 mm | 0.5 mm | 72% | 5% | 17% |
| CCn1cc(C(=O)O)c(=O)c2cc(F)c(N3CCN(C(=O)c4ccco4)CC3)cc21 | 22.9 mm | 15.5 mm | 13.8 mm | 22.5 mm | 9.81 mm | 14% | 7% | 8% |
| CCn1cc(C(=O)O)c(=O)c2cc(F)c(N3CCN(C(=O)c4cccnc4)CC3)cc21 | 7.94 mm | 6.58 mm | 9.19 mm | 8.74 mm | 1.06 mm | 12% | 11% | 17% |
| CCn1cc(C(=O)O)c(=O)c2cc(F)c(N3CCN(C(=O)/C=C/c4ccco4)CC3)cc21 | 15.3 mm | 12.9 mm | 14.9 mm | 19.4 mm | 5.72 mm | 20% | 8% | 7% |
| CCn1cc(C(=O)O)c(=O)c2cc(F)c(N3CCN(C(=O)COc4ccccc4C)CC3)cc21 | 14.2 mm | 10.7 mm | 13.4 mm | 15.3 mm | 6.22 mm | 34% | 20% | 19% |
| CCn1cc(C(=O)O)c(=O)c2cc(F)c(N3CCN(C(=O)c4ccc(Br)o4)CC3)cc21 | 13 mm | 12.1 mm | 13.7 mm | 18.9 mm | 6.72 mm | 47% | 26% | 27% |
| CCn1cc(C(=O)O)c(=O)c2cc(F)c(N3CCN(C(=O)COc4ccccc4)CC3)cc21 | 15.3 mm | 15 mm | 13.8 mm | 17.3 mm | 4.89 mm | 30% | 17% | 8% |
| CCn1cc(C(=O)O)c(=O)c2cc(F)c(N3CCNCC3)cc21 [NORFLOXACIN] | 22.2 mm | 17.7 mm | 21.5 mm | 30.5 mm | 19.3 mm | 0% | 18% | 27% |
